Measured values as given in ChEMBL document CHEMBL4706502, “Synthesis and structure activity relationships of cyanopyridone based anti-tuberculosis agents” (Eur J Med Chem, 2020).
Active and inactive are the calls of the source. No cut-off for these calls is given here.

Tests used:
[1] = tested on: Mycobacterium tuberculosis; experiment: Antitubercular activity against Mycobacterium tuberculosis H37Rv ATCC 27294 assessed as reduction in microbial growth under 7H9/glucose medium after 1 week by two fold serial dilution method; assay type: functional; settings: H37Rv ATCC 27294, 168 h, time 1 weeks
In short: (§1)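 M. tuberculosis H37Rv grown to OD650nm 0.2-0.3 and diluted 1000-fold; about 1× 10^4 bacteria per well. Compounds taken from DMSO stocks and 2-fold serially diluted, in duplicate. Incubated 37 °C for 1 week, read by inverted mirror. MIC = lowest concentration giving complete growth inhibition. Isoniazid positive control, DMSO negative control. Media: GAST/Fe pH 6.6 or 7H9/glucose/casitone/Tyloxapol.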

[2] = tested on: Mycobacterium tuberculosis; experiment: Antitubercular activity against Mycobacterium tuberculosis H37Rv ATCC 27294 assessed as reduction in microbial growth under GAST/Fe medium after 1 week by two fold serial dilution method; assay type: functional; settings: H37Rv ATCC 27294, 168 h, time 1 weeks; in short: as §1
[3] = Cytotoxicity against human MRC5 cells assessed as reduction in cell viability after 24 hrs by NRU assay; assay type: cell-based
[4] = Inhibition of wild-type Mycobacterium tuberculosis thymidylate kinase expressed in Escherichia coli BLi5 competent cells using dTMP as substrate by lactate dehydrogenase, pyruvate kinase and nucleoside diphosphate kinase coupled spectrophotometric method
In short: (§2)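 Purified MtbTMPK in a coupled spectrophotometric assay. Substrates fixed at dTMP 0.05 mM and ATP 0.5 mM. Compounds in DMSO, serially diluted; IC50 calculated, or no inhibition recorded at 0.2 mM.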

[5] = Selectivity index, ratio of CC50 for human MRC5 cells to ratio of MIC99 for antitubercular activity against Mycobacterium tuberculosis H37Rv ATCC 27294 assessed as reduction in microbial growth under GAST/Fe medium; assay type: toxicity; settings: read-out: Selectivity Index
[6] = Selectivity index, ratio of CC50 for human MRC5 cells to ratio of MIC99 for antitubercular activity against Mycobacterium tuberculosis H37Rv ATCC 27294 assessed as reduction in microbial growth under 7H9/glucose medium; assay type: toxicity; settings: read-out: Selectivity Index
[7] = tested on: Mycobacterium tuberculosis; experiment: Inhibition of wild-type Mycobacterium tuberculosis thymidylate kinase expressed in Escherichia coli BLi5 competent cells at 0.2 mM using dTMP as substrate by lactate dehydrogenase, pyruvate kinase and nucleoside diphosphate kinase coupled spectrophotometric method; in short: as §2

Row | SMILES | MIC99 [1] [µM] | MIC99 [2] [µM] | CC50 at 24 h [3] [µM] | IC50 [4] [µM] | selectivity ratio [5] | selectivity ratio [6] | inhibition [7]
1 | CS(=O)(=O)c1c(-c2ccc(C(F)(F)F)cc2)c[nH]c(=O)c1C#N | > 50 | > 50 | > 64 |  |  |  | 
2 | COc1ccc(-c2c[nH]c(=O)c(C#N)c2[S+](C)[O-])cc1 (centres undefined) | > 100 | > 100 | > 64 |  |  |  | 
3 | NNC(=O)c1ccncc1 [ISONIAZID] | 0.15 | 0.2 |  |  |  |  | 
4 | C[S+]([O-])c1c(-c2cccc(Cl)c2)c[nH]c(=O)c1C#N (centres undefined) | 19 | 37 | > 64 |  |  |  | 
5 | C[S+]([O-])c1cc(-c2cccc(Br)c2)[nH]c(=O)c1C#N (centres undefined) | 19 | 19 |  | 28 |  |  | 
6 | Cc1ccc(Oc2cccc(-c3c[nH]c(=O)c(C#N)c3[S+](C)[O-])c2)cc1 (centres undefined) | 25 | 6.25 | 30 |  |  |  | 
7 | C[S+]([O-])c1c(-c2ccc(Cl)cc2)c[nH]c(=O)c1C#N (centres undefined) | 19 | 25 | > 64 |  |  |  | 
8 | C[S+]([O-])c1c(-c2ccc(Cl)c(Cl)c2)c[nH]c(=O)c1C(N)=O (centres undefined) | 50 | ≥ 50 | 16 |  |  |  | 
9 | C[S+]([O-])c1c(-c2ccc(Oc3ccc(Cl)c(Cl)c3)cc2)c[nH]c(=O)c1C#N (centres undefined) | 9.4 | 19 | 28 |  |  |  | 
10 | C[S+]([O-])c1c(-c2cccc(Oc3ccc(Cl)c(Cl)c3)c2)c[nH]c(=O)c1C#N (centres undefined) | 12.5 | 19 | 8 |  |  |  | 
11 | C[S+]([O-])c1c(-c2cccc(OCc3ccc(Cl)cc3)c2)c[nH]c(=O)c1C#N (centres undefined) | 9.4 | 9.4 | 31 |  |  |  | 
12 | COc1ccc(Oc2ccc(-c3c[nH]c(=O)c(C#N)c3[S+](C)[O-])cc2)cc1 (centres undefined) | 19 | 9.4 | 23 |  |  |  | 
13 | COc1ccc(Oc2cccc(-c3c[nH]c(=O)c(C#N)c3[S+](C)[O-])c2)cc1 (centres undefined) | 25 | 6.25 | 30 |  |  |  | 
14 | CSc1c(-c2ccccc2)c[nH]c(=O)c1C#N | 100 | ≥ 100 | 64 | 206 |  |  | 
15 | CS(=O)(=O)c1c(-c2ccccc2Cl)c[nH]c(=O)c1C#N | 37 | > 50 | > 64 |  |  |  | 
16 | C[S+]([O-])c1c(-c2ccccc2Cl)c[nH]c(=O)c1C#N (centres undefined) | 12.5 | 37 | > 64 |  |  |  | 
17 | C[S+]([O-])c1c(-c2cccc(OCc3ccccc3[N+](=O)[O-])c2)c[nH]c(=O)c1C#N (centres undefined) | 37 | 19 | 64 |  |  |  | 
18 | C[S+]([O-])c1c(-c2ccc(-c3ccccc3)cc2)c[nH]c(=O)c1C#N (centres undefined) | 1.2 | 2.3 | > 64 |  | 27.8 | 50 | 

Row | SMILES | MIC99 [1] [µM] | MIC99 [2] [µM] | CC50 at 24 h [3] [µM] | IC50 [4] [µM] | selectivity ratio [5] | selectivity ratio [6] | inhibition [7]
19 | C[S+]([O-])c1c(-c2cccc(OCc3ccccc3)c2)c[nH]c(=O)c1C#N (centres undefined) | 19 | 6.25 | 25 |  |  |  | 
20 | C[S+]([O-])c1c(-c2cccc(Oc3ccc(Cl)cc3)c2)c[nH]c(=O)c1C#N (centres undefined) | 12.5 | 9.5 | 24 |  |  |  | 
21 | C[S+]([O-])c1c(-c2cccc(Oc3ccccc3)c2)c[nH]c(=O)c1C#N (centres undefined) | 37 |  | 32 |  |  |  | inactive
22 | C[S+]([O-])c1c(-c2ccc(C(F)(F)F)cc2)c[nH]c(=O)c1C#N (centres undefined) | 37 | 19 | > 64 |  |  |  | 
23 | CS(=O)(=O)c1c(-c2ccc(Cl)c(Cl)c2)c[nH]c(=O)c1C(N)=O |  | 19 | > 64 |  |  |  | 
24 | Cc1ccc(Oc2ccc(-c3c[nH]c(=O)c(C#N)c3[S+](C)[O-])cc2)cc1 (centres undefined) | 9.4 | 4.7 | 28 |  |  |  | 
25 | C[S+]([O-])c1c(-c2cccc(OCc3ccc(Cl)c(Cl)c3)c2)c[nH]c(=O)c1C#N (centres undefined) | 9.4 | 9.4 | > 64 |  |  |  | 
26 | C[S+]([O-])c1c(-c2ccc(OCc3ccccc3)cc2)c[nH]c(=O)c1C#N (centres undefined) | 9.4 | 4.7 | 25 |  |  |  | 
27 | CS(=O)(=O)c1c(-c2cccc(Cl)c2)c[nH]c(=O)c1C#N | > 50 | > 50 | > 64 |  |  |  | 
28 | C[S+]([O-])c1c(-c2cccc(OCc3cccc(Cl)c3)c2)c[nH]c(=O)c1C#N (centres undefined) | 9.4 | 9.4 | > 64 |  |  |  | 
29 | C[S+]([O-])c1c(-c2ccc(Cl)c(Cl)c2)c[nH]c(=O)c1C#N (centres undefined) | 19 | 12.5 | > 64 |  |  |  | 
30 | C[S+]([O-])c1c(-c2ccc(Oc3ccccc3)cc2)c[nH]c(=O)c1C#N (centres undefined) | 25 | 3.13 | > 64 |  |  |  | inactive
31 | C[S+]([O-])c1c(-c2ccccc2Oc2ccccc2)c[nH]c(=O)c1C#N (centres undefined) | 50 | 9.4 | 30 |  |  |  | inactive
32 | C[S+]([O-])c1c(-c2ccccc2)c[nH]c(=O)c1C#N (centres undefined) | 25 | 37 | > 64 |  |  |  | inactive
33 | C[S+]([O-])c1c(-c2cccc(OCc3ccccc3Cl)c2)c[nH]c(=O)c1C#N (centres undefined) | 9.4 | 4.7 | 25 |  |  |  | 
34 | C[S+]([O-])c1c(-c2ccc(Br)cc2)c[nH]c(=O)c1C#N (centres undefined) | 12.5 | 19 | > 64 |  |  |  | 
35 | C[S+]([O-])c1c(-c2ccc(Oc3ccc(Cl)cc3)cc2)c[nH]c(=O)c1C#N (centres undefined) | 9.4 | 9.4 | 25 |  |  |  | 
